Data on one compound can be found in ChEMBL document CHEMBL5338796, “Discovery of a Selective and Orally Bioavailable FGFR2 Degrader for Treating Gastric Cancer” (J Med Chem, 2023).

For data set [1], the target named is Fibroblast growth factor receptor (Homo sapiens) (UniProt P22607+P11362+P22455+P21802). Put plainly: Induction of FGFR degradation in human KATO III stomach cancer cell line assessed as reduction in FGFR phosphorylation at A-loop Tyr656/657 residue at 25 nM measured for 6 hrs. It is filed as cell-based. The procedure, abridged: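 KATO III cells treated 6 h at the indicated concentrations with degrader or BGJ398; FGFR A-loop Tyr656/657 autophosphorylation monitored by immunoblot.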

Data set [2] in a line: Toxicity in ICR mouse assessed as change in heart weight at 20 mg/kg, po measured for 30 days. Format: organism-based. As to conditions: in vivo, 720 h, time 30 day. The procedure, abridged:
(§1)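 ICR mice (n = 6) were dosed orally at 20 mg/kg/day for 30 days, alongside vehicle-treated controls. Mortality and clinical signs were checked daily. At the end, body and organ weights were recorded. Heart, liver, spleen, lung and kidney were examined by hematoxylin and eosin staining.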

Data set [3] is described as follows: Hepatotoxicity in ICR mouse assessed as effect on ALT level at 20 mg/kg, po measured for 30 days. As to conditions: in vivo, 720 h, time 30 day. It is filed as toxicity, organism-based. The procedure, abridged:
(§2)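 ICR mice given 20 mg/kg/day orally for 30 days (n = 6), vehicle controls; mortality and clinical signs checked daily, then AST/ALT and creatinine, organ weights, haematology and H&E of heart, liver, spleen, lung, kidney.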

A further data set deals with NCI-H1975. The experiment in a line: Antiproliferative activity against human NCI-H1975 cells assessed as reduction in cell viability measured for 72 hrs by celltiter-glo reagent based assay. The settings on record: NCI-H1975, 72 h. Format: functional. The procedure, abridged:
(§3)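 Cancer lines KATO III, SNU16, NCI-H716, NCI-H1975, MV-4-11 and HEK293T treated 72 h; antiproliferative IC50 given as mean ± s.d. from three independent biological experiments.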
A general note: In ATP-based viability assays light output follows the ATP content of the culture.

The subject of data set [4] is BaF3. Put plainly: Antiproliferative activity against mouse BaF3 cells expressing Tel-FGFR2 assessed as cell growth inhibition measured after 72 hrs by celltiter-glo reagent based assay. Format: functional. The settings on record: BaF3, 72 h. The procedure, abridged:
(§4)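 Ba/F3 cells stably expressing cytoplasmic TEL-FGFR1, -2, -3 or -4 fusions were treated in 96-well format, final DMSO 0.1%, for 72 h. Viability read by CellTiter-Glo luminescence after 10 min at room temperature. Inhibition calculated from blank- and control-corrected RLU; IC50 from 4-parameter concentration–response fit.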

The nature of data set [5]: Toxicity in ICR mouse assessed as change in spleen weight at 20 mg/kg, po measured for 30 days. The settings on record: in vivo, 720 h, time 30 day. Format: organism-based. The procedure, abridged: as §1
Data set [6] in a line: Clearance in mice at 3 mg/kg, iv measured at 0.083 to 24 hrs by LC-MS/MS analysis. The settings on record: mouse, in vivo.
A short description of data set [7]: Tmax in mouse at 20 mg/kg, po measured at 0.25 to 24 hrs by LC-MS/MS analysis. As to conditions: in vivo.
Data set [8] addresses Macrophage colony-stimulating factor 1 receptor (Homo sapiens) (UniProt P07333). Put plainly: Inhibition of partial length human CSF1R at 1000 nM by KINOMEscan analysis relative to control. The procedure, abridged:
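97-kinase scanEDGE panel screened at 1000 nM; results reported as % Ctrl, lower values meaning stronger inhibition.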

The test system of data set [9] is KATO III stomach cancer cell line. Put plainly: Antiproliferative activity against human KATO III stomach cancer cell line assessed as reduction in cell viability measured for 72 hrs by celltiter-glo reagent based assay. Format: functional. The procedure, abridged:
as §3

The target of data set [10] is Fibroblast growth factor receptor 2 (Homo sapiens) (UniProt P21802). Put plainly: Induction of FGFR2 receptor relocalization in human KATO III stomach cancer cell line at 100 nM measured for 3 hrs by immunofluorescence assay. Format: cell-based. As to conditions: filed as activator. The procedure, abridged: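 KATO III cells treated with 100 nM for 3 or 6 h, fixed in 2% formaldehyde 2 min, blocked 5% BSA 1 h, anti-FGFR2 overnight, Alexa Fluor 488 secondary 1 h, DAPI 10 min; imaged by fluorescence microscopy.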
Fibroblast growth factor receptor 2 (Homo sapiens), sequence (P21802 22-821 limits assumed): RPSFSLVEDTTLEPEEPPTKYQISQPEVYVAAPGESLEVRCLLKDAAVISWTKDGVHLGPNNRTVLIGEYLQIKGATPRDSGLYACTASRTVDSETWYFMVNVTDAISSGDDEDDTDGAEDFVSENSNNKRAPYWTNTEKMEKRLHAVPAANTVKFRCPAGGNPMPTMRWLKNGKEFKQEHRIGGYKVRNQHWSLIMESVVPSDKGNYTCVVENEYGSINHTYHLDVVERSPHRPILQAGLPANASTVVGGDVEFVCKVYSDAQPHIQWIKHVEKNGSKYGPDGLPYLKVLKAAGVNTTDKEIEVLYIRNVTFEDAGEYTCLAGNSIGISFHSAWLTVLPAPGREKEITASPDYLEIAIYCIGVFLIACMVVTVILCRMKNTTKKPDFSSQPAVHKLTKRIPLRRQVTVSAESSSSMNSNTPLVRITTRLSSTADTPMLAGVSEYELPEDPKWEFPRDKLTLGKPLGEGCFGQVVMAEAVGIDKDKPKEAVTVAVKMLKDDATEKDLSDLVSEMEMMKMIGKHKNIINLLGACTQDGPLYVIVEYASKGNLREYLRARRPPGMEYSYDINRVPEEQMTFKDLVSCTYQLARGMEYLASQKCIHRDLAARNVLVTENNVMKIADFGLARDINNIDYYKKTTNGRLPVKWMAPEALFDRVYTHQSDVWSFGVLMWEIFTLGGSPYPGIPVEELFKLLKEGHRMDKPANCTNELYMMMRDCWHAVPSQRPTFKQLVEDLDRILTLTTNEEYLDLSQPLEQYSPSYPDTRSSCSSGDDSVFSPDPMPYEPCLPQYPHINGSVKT

Data set [11] concerns the target T1, Protein cereblon/Fibroblast growth factor receptor 2 (Homo sapiens, UniProt P21802+Q96SW2). The experiment in a line: PROTAC activity at CRBN/FGFR2 in human KATO III stomach cancer cell line assessed as FGFR2 degradation by measuring FGFR2 expression level at 100 nM measured after 12 hrs by Western blotting analysis relative to control. It is filed as cell-based. The essentials:
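Time course in KATO III cells: FGFR2/β-actin by Western blot at successive treatment times, normalized to DMSO control.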
Target sequence in this assay (P21802 22-821 limits assumed): as above
Target sequence in this assay (Q96SW2 whole entry partner): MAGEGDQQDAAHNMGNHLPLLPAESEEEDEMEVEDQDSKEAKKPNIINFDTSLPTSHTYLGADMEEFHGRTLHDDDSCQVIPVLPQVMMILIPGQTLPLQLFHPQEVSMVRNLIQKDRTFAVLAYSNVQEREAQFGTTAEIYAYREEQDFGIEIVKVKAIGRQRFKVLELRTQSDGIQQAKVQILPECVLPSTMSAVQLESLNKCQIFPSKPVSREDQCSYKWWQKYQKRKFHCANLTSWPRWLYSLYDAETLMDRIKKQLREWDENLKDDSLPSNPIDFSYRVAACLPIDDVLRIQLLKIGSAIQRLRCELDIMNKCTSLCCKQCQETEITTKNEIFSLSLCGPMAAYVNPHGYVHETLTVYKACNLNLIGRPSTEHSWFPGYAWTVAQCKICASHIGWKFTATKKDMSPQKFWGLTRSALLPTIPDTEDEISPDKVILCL
In general terms: Immunoblotting shows a protein as a band on a membrane.

Data set [12] deals with T1, Protein cereblon/Fibroblast growth factor receptor 2. Put plainly: PROTAC activity at CRBN/FGFR2 in human KATO III stomach cancer cell line assessed as FGFR2 degradation measured for 6 hrs in presence of MG132 by immunoblot analysis. Format: cell-based. The essentials:
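KATO III cells were pretreated with 1 μM proteasome inhibitor (MG132 or bortezomib), then exposed to degrader at 100 nM for 6 h. FGFR2 was read by immunoblot against β-actin loading, with ECL detection.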
Target sequence in this assay (P21802 22-821 limits assumed): as the sequence (P21802 22-821 limits assumed) above
Target sequence in this assay (Q96SW2 whole entry partner): as the sequence (Q96SW2 whole entry partner) above

For data set [13] the target is unchanged. The experiment in a line: PROTAC activity at CRBN/FGFR2 in human KATO III stomach cancer cell line assessed as FGFR2 degradation by measuring FGFR2 expression level measured for 6 hrs by Western blotting analysis. It is filed as cell-based. The essentials:
(§5)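 KATO III cells treated 6 h across 0.5–10,000 nM (DMSO stock, final DMSO below 0.5%); FGFR2 immunoblotted, quantified as FGFR2/β-actin ratio normalized to DMSO-treated cells, three independent biological experiments; DC50 and Dmax derived from the curve.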
Target sequence in this assay (P21802 whole entry): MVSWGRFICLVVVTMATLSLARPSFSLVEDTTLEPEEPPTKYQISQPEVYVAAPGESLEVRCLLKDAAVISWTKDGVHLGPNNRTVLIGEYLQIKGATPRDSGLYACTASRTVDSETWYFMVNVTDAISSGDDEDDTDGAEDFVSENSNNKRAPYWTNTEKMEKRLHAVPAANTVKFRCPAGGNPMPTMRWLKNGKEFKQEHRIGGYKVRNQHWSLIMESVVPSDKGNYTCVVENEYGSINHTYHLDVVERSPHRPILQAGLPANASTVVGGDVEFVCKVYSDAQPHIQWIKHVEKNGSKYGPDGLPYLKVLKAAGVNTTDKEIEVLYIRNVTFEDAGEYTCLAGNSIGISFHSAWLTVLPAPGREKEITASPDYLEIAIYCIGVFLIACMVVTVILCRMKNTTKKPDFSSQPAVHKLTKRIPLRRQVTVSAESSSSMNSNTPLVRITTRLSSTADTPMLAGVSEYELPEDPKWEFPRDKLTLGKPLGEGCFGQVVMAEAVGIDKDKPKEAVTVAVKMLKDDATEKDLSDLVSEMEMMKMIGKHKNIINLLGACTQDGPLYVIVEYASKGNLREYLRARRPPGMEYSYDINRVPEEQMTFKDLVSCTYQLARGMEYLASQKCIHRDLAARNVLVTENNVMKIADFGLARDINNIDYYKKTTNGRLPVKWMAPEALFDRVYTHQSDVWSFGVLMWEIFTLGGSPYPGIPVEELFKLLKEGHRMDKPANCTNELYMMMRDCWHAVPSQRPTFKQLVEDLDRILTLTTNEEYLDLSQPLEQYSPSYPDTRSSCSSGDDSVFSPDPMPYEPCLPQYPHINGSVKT
Target sequence in this assay (Q96SW2 whole entry): as the sequence (Q96SW2 whole entry partner) above

Data set [14] is described as follows: Toxicity in BALB/c mouse xenografted with human SNU-16 cells assessed as body weight loss at 20 mg/kg, po administered for 15 days and measured on day 2. Format: organism-based. As to conditions: in vivo, 48 h, time 2 day. The essentials:
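Female BALB/c nude mice, 5 weeks old (20–22 g), carried subcutaneous SNU-16 xenografts in the right flank. Dosing began at mean tumor volume 50–100 mm3, after randomization by body weight, n = 5. Mice received 20 mg/kg/day by gavage in 0.5% CMC-Na, QD for 15 d, with vehicle controls. Body weight was measured every 2 days.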

The nature of data set [15]: Nephrotoxicity in ICR mouse assessed as effect on creatinine level at 20 mg/kg, po measured for 30 days. It is filed as toxicity, organism-based. The settings on record: in vivo, 720 h, time 30 day. The procedure, abridged:
as §2

For data set [16], the target named is T1, Protein cereblon/Fibroblast growth factor receptor 2. Put plainly: PROTAC activity at CRBN/FGFR2 in human KATO III stomach cancer cell line assessed as FGFR2 degradation by measuring FGFR2 expression level at 100 to 500 nM measured for 6 hrs by Western blotting analysis. Format: cell-based. The settings on record: dose 100-500 nM. The essentials:
as §5
Target sequence in this assay (P21802 22-821 limits assumed): as the sequence (P21802 22-821 limits assumed) above
Target sequence in this assay (Q96SW2 whole entry partner): as the sequence (Q96SW2 whole entry partner) above

Data set [17] concerns the target Fibroblast growth factor receptor 3 (Homo sapiens) (UniProt P22607). The experiment in a line: Induction of FGFR3 degradation in human MCF7 cells at 100 nM measured for 6 hrs Western blot analysis. It is filed as cell-based. The procedure, abridged: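 NCI-H1581 (FGFR1), MCF7 (FGFR3) and Huh7 (FGFR4) cells, which endogenously express the isoforms, treated with 100 nM for 6 h; isoform levels by Western blot against β-actin, three biologically independent experiments.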

The test system of data set [18] is BaF3. The experiment in a line: Antiproliferative activity against mouse BaF3 cells expressing Tel-FGFR4 assessed as cell growth inhibition measured after 72 hrs by celltiter-glo reagent based assay. As to conditions: BaF3, 72 h. It is filed as functional. The essentials:
as §4

For data set [19], the system named is BaF3. The experiment in a line: Antiproliferative activity against mouse BaF3 cells expressing Tel-FGFR3 assessed as cell growth inhibition measured after 72 hrs by celltiter-glo reagent based assay. The settings on record: BaF3, 72 h. It is filed as functional. The essentials:
as §4

Data set [20] is described as follows: AUC (0 to infinity) in mouse at 3 mg/kg, iv measured at 0.083 to 24 hrs by LC-MS/MS analysis. The settings on record: in vivo.
Data set [21] in a line: Toxicity in ICR mouse assessed as change in kidney weight at 20 mg/kg, po measured for 30 days. Format: organism-based. The settings on record: in vivo, 720 h, time 30 day. The essentials: as §1

The IC50 is the concentration that inhibits the measured activity by half. In general, clearance refers to the rate of elimination divided by the concentration. High values mean a high capacity for elimination, low ones a low capacity for elimination. A word on the Tmax: it is the time from dosing to the highest level. The inhibition is how much of the control response was suppressed. High values mean a response far below the control, low ones a response near the control. One may read the DC50 as the midpoint of the concentration-degradation curve. By AUC(0-inf) is commonly meant the area under the concentration-time curve extrapolated to infinity. Low readings indicate low exposure, high ones high exposure.

Activity calls are given as the source filed them. The rule behind the calls is not given here.

Macrophage colony-stimulating factor 1 receptor (Homo sapiens), sequence (P07333 whole entry): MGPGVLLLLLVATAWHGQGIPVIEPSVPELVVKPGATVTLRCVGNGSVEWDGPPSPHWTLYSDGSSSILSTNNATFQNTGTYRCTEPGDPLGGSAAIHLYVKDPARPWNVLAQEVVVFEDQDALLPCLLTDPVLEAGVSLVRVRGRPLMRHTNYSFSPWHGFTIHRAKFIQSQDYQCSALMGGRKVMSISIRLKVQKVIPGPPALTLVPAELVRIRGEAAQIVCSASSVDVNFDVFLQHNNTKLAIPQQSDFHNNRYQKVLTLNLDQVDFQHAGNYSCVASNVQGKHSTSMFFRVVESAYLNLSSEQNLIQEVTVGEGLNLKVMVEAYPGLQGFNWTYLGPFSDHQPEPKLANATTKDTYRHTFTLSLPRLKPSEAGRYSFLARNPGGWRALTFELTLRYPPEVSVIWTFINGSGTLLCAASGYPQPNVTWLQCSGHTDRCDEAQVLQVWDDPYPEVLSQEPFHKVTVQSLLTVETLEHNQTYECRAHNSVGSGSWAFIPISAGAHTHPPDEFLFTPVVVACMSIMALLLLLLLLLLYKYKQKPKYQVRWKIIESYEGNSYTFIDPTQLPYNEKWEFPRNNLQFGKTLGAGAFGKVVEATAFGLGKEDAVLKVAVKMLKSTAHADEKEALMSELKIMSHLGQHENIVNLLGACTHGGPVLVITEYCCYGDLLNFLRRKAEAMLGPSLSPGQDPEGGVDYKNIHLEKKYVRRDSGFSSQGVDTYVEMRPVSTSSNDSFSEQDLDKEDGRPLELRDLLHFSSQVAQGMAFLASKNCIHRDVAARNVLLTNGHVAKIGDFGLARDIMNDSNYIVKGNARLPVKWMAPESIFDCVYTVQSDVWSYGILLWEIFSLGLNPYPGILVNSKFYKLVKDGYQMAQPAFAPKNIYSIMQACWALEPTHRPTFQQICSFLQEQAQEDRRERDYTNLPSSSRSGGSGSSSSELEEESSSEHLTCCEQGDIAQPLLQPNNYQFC
Fibroblast growth factor receptor 3 (Homo sapiens), sequence (P22607 23-806 limits assumed): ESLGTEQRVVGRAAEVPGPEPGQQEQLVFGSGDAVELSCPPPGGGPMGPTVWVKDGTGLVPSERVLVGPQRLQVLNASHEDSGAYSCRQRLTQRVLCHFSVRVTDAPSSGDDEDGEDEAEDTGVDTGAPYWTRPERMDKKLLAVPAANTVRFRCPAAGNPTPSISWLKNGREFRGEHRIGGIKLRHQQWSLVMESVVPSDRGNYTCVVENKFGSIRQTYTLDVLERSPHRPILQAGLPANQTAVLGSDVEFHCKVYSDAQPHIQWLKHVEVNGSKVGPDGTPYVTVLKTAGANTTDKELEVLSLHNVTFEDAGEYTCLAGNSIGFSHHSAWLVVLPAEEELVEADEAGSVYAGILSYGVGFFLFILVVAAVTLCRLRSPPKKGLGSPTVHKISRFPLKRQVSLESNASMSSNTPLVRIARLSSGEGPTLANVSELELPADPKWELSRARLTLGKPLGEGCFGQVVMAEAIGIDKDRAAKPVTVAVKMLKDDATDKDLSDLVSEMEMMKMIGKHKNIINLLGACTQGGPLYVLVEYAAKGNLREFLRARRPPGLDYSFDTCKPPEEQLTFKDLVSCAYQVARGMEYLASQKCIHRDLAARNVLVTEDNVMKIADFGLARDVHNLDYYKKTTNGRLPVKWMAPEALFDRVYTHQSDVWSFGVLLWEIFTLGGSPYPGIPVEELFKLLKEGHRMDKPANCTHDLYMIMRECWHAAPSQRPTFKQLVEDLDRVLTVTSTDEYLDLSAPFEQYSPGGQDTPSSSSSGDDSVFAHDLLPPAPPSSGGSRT

Regarding `COc1cc(OC)c(Cl)c(NC(=O)N(C)c2cc(Nc3ccc(N4CCN(C(=O)C5CCN(c6ccc7c(c6)C(=O)N(C6CCC(=O)NC6=O)C7=O)CC5)CC4)cc3)ncn2)c1Cl` (configuration not stated), the result in [1] and in data set [10] was Active. The Activity result in data set [2] was “Non-Toxic”; in data set [3], “Non-Toxic”; in [5], “Non-Toxic”; in data set [11] it was 90%; in data set [14], “Non-Toxic”; in data set [15], “Non-Toxic”. The Activity is 70% in data set [16] and “Non-Toxic” in [21]. For the same compound, the IC50 in the data set on NCI-H1975 was above 10000 nM; in the data set on BaF3 [4], 10.3 nM; in data set [9], 29.1 nM; in the data set on BaF3 [18], above 10000 nM; in the data set on BaF3 [19] it was 139 nM. The compound also had a clearance in data set [6] of 121 mL/min/kg. Further, the Tmax in data set [7] came out at 2.67 h. The compound further registered an inhibition in data set [8] of 76%. Besides, the outcome in data set [12] and in [17] was inactive. In data set [13], the DC50 is 11.8 nM. This compound also had an AUC(0-inf) in data set [20] of 422 ng·h/mL.
